# This is a sample that favours compounds with a hit; in the whole collection about 2.9% have one here.
# MIN6 prolif – induces beta-cell replication in MIN6 cells; MIN6 cells proliferation, ATPlite luminescence, 48 h; cells starved in 0.2% serum; 100% = growth in 10% serum; proliferation, % at 10 µM; 330,000 compounds, 0.29% hits; AID 2380;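 active means compounds whose signal lies at least 3.5 SD above the mean of all wells on their plate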
# TAG inh – inhibitors of triacylglycerol accumulation | H9c2 cells, Nile Red lipid (TAG) fluorescence; cells loaded with 200 µM oleic acid | inhibition, % at 12.5 µM | 230,000 compounds, 0.66% hits;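 active means pattern-corrected inhibition of lipid staining of at least 50% with the nuclear-stain viability signal not falling by more than 50%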
# hiPSC survival – hiPSC single-cell survival enhancement; ATPlite luminescence; 100% = ROCK inhibitor wells, 0% = DMSO; survival enhancement, % at 20 µM; 360,000 compounds, 0.044% hits; in the data active means survival enhancement above about 18%;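 further: cells exposed to compounds for 16 hours before the ATP read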
# PG9 binder – binds the HIV-1 gp120 antibody PG9. TR-FRET gp120-PG9 antibody binding. 360,000 compounds, 0.43% hits. inhibition, % at 6.7 µM; in the data active means inhibition above about 8.5%
# T cruzi inh – blocks replication of Trypanosoma cruzi; T. cruzi beta-gal in NIH3T3, luminescence, 90 h; 300,000 compounds, 1.4% hits; inhibition, % (no concentration beside the values);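 active means mean inhibition across valid replicates above about 55%, limit read from the data; inconclusive means mean below that limit but half or more replicates reach it; inactive means mean below it, under half of replicates reach it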;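 further: signal also drops with host cell toxicity which is not excluded here; higher percent means less beta-gal luminescence so fewer parasites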
#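 Assay system: NIH/3T3 fibroblasts plus reporter T. cruzi. Amount: NIH/3T3 cells, 5,000 per well. Buffer or medium: DMEM, 2% fetal bovine serum. Doses: compound pinned at 50 nL/well, DMSO. Schedule: ≥90 h infection period, 3 h prior cell attachment. Signal: luminescent β-galactosidase signal after 60 min lysis. Read-out: parasite load inhibition, %.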
# NR1D1 modulator – modulators of human Rev-erb alpha DNA binding | 370,000 compounds, 0.79% hits | Rev-erbα–FITC-DNA binding, fluorescence polarization, 90 min | P20393 | activity, % at 10 µM;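 active means activity above about 14%, limit read from the data; passing the limit was not always enough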
# Target sequence (P20393 whole entry, looked up): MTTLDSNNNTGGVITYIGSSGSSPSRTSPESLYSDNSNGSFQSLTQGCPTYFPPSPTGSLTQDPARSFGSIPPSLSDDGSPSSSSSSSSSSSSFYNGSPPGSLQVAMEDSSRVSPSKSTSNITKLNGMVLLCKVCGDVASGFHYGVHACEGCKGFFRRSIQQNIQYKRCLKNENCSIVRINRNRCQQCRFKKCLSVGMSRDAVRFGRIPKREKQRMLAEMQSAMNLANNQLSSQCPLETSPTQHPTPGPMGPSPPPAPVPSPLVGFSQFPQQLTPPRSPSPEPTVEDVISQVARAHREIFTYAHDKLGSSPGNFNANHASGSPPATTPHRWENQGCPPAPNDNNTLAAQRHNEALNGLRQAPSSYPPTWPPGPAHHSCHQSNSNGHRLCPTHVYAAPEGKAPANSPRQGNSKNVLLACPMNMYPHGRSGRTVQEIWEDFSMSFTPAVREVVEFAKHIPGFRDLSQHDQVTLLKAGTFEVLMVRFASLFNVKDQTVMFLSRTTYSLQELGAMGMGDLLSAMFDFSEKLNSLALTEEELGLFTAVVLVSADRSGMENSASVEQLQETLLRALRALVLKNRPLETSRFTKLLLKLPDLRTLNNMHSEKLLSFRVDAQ
# TAG conf – confirmation of triacylglycerol accumulation inhibitors; shares compounds with TAG inh; H9c2 lipid accumulation, Nile Red fluorescence; cells loaded with 200 µM oleic acid; inhibition, % at 12.5 µM; 990 compounds, 71% hits; AID 651629;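 active means mean inhibition across replicates of 40% or more; inactive means mean inhibition below 40%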
# Hits are given with their value; . = inactive; ? = inconclusive; / = no result shown.
SMILES,MIN6 prolif,TAG inh,hiPSC survival,PG9 binder,T cruzi inh,NR1D1 modulator,TAG conf
Cc1ccc(C2=NC3(CCCCC3)NC2=S)cc1,.,/,.,.,.,.,/
Cc1cccc(NC(=O)c2nc[nH]c2C(=O)NCCCCCCNC(=O)c2[nH]cnc2C(=O)Nc2cccc(C)c2)c1,.,75.6,.,.,/,.,.
COc1ccc(C(CNc2ccc(S(=O)(=O)N3CCN(C)CC3)cc2[N+](=O)[O-])N(C)C)cc1 (stereo unspecified),.,.,.,.,/,.,/
CCOC(=O)Nc1nnc(CCc2ccccc2)s1,.,/,.,.,.,.,/
NC1=C(Cl)C(=O)c2ccc(S(N)(=O)=O)cc2C1=O,/,.,.,.,/,.,/
Cc1ccc(CC2(OCCN(C)C)CCC(C(C)(C)C)CC2)cc1 (stereo unspecified),/,83.8,.,.,/,.,62.6
CCOc1ccc2nc(-c3ccccc3)nc(SCC(=O)Nc3ncc(C)s3)c2c1,.,82.9,.,.,.,.,81.1
COc1ccc(NC(=O)Cn2c(-c3ccccc3)cn(-c3ccc(C)cc3)c2=O)cc1,.,56.5,.,.,.,.,.
CC(=O)Nc1ccc(-c2ccnc3c2CC(C(=O)NCc2cccc(Cl)c2)O3)cc1 (stereo unspecified),/,58,.,.,/,.,63
COC(=O)c1ccc(C(=O)OC)c(NC(=O)CN2CCN(c3ccc(OC)cc3)CC2)c1,.,56,.,.,.,.,.
FC(F)(F)c1nc2ccccc2n2c(-c3c(Cl)cccc3Cl)nnc12,.,/,.,.,.,.,/
COc1cccc(-c2nc(-c3ccc(NC(=O)Cc4ccccc4OC)cc3)no2)c1,/,50.7,.,/,/,/,55.1
O=C(Nc1ccc2c(c1)OCCO2)c1cc2sccc2n1Cc1ccccc1,.,60,.,.,.,.,.
CCOc1ccc(/C=N/NC(=O)c2c(-c3ccccc3)noc2C)cc1,.,/,.,.,.,.,/
CC(C)(C)OC(=O)NOCC(=O)N(Cc1ccccc1)CC(O)COc1ccccc1 (stereo unspecified),.,.,.,.,.,.,/
O=C(Cc1n[nH]c(=O)c2ccccc12)OCC(=O)c1ccc2c(c1)OCCO2,.,80.9,.,.,.,.,56.1
O=C(O)CC1(CC(=O)Nc2cc(C(F)(F)F)cc(C(F)(F)F)c2)CCCCC1,.,94,.,.,.,.,.
COc1cc(NC(=O)c2cc([N+](=O)[O-])ccc2NC(=O)CN2CCN(c3ccccn3)CC2)cc(OC)c1,.,59.8,.,.,.,.,79.4
CN(c1ccccc1)S(=O)(=O)c1ccc(Cl)c(C(=O)Nc2nn[nH]n2)c1,.,.,.,.,.,.,/
O=C(CSc1nnnn1-c1ccccc1)Nc1nsc(-c2ccccc2)n1,.,/,.,.,.,.,/
Cc1ccccc1COC(=O)CCC1=NS(=O)(=O)c2ccccc2N1,.,/,.,.,.,.,/
CN1C/C(=C/c2ccncc2)C(=O)/C(=C/c2ccncc2)C1,.,/,.,.,.,.,/
Cc1onc(-c2ccc(Cl)cc2Cl)c1-c1csc(N/N=C/c2ccccc2Cl)n1,.,57,.,.,62,.,.
N#CC(C#N)=c1ccc2c(c1)N1C(c3ccccc3)=CC(c3ccccc3)C3CCCCC31N=2 (stereo unspecified),.,89,.,.,.,.,119
CCN(CC)C(=O)c1ccc2c(c1)N(Cc1ccccc1)C(=O)CS2=O (stereo unspecified),.,.,.,.,.,.,/
CC(C)C[C@H]1C(=O)N2CCC[C@H]2[C@]2(O)O[C@](NC(=O)C3C=C4c5cccc6[nH]c(Br)c(c56)C[C@H]4N(C)C3)(C(C)C)C(=O)N12 (stereo partly specified),.,55.8,.,.,.,.,92.2
Cc1ccc(/C=N/NC(=O)c2c(C)nc3ccc(Br)cn23)cc1,.,56,.,.,.,.,58
CCC[C@@H](CN[C@@H](CNC)[C@H](C)CC)NCC1CCC(C(C)(C)C)CC1 (stereo partly specified),.,127,.,.,.,.,89
CCOCCCn1c(=S)[nH]c2cc(C(=O)NCc3ccc(F)cc3)ccc2c1=O,.,/,.,.,.,.,/

# Bioassay records: PubChem BioAssay, several laboratories
